Activity calls are given as the source filed them. The calls are words filed in the database; no cut-off is given here.
How the values were obtained:
Leishmania donovani [1] = assay: Antileishmanial activity against Leishmania donovani HU3 infected in mouse assessed as inhibition of parasites in liver at 100 mg/kg/day, po treated for 5 days administered 7 days postinfection measured after 14 days; format: functional
In short: (§1)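 L. donovani HU3 amastigotes, 1 × 10^7 given IV to mice. From day 7 post-infection, dosed orally once daily for 5 days in 0.25% methylcellulose-10% ethanol; reference stibogluconate given SC. Mice killed at day 14 post-infection. Parasite burden counted on liver impression smears against untreated controls. ED50 from linear regression, with 95% confidence limits.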

Plasmodium berghei [2] = assay: Antimalarial activity against Plasmodium berghei KBG-173 infected in Swiss(CD-1) mouse assessed as mean survival time at 0.25 mg/kg/day, po treated for 3 days; format: functional
In short: (§2)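 CD-1 mice, 5 weeks old, male or female, groups of five, infected with 5 × 10^4 P. berghei KBG-173 parasitized erythrocytes. Drug in 0.5% hydroxyethylcellulose/0.1% Tween 80, given orally once daily on days 3, 4 and 5 post-infection. Parasitemia from blood films on day +6. Read-out also includes increase in mean survival time over controls and survivors at day +34.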

Plasmodium berghei [3] = assay: Antimalarial activity against Plasmodium berghei KBG-173 infected in Swiss(CD-1) mouse assessed as mean survival time at 1 mg/kg/day, po treated for 3 days; format: functional; in short: as §2
Plasmodium berghei [4] = assay: Antimalarial activity against Plasmodium berghei KBG-173 infected in Swiss(CD-1) mouse assessed as survival at 0.25 mg/kg/day, po treated for 3 days measured on day 34; format: functional, organism-based; in short: as §2
Plasmodium berghei [5] = assay: Antimalarial activity against Plasmodium berghei KBG-173 infected in Swiss(CD-1) mouse assessed as survival at 1 mg/kg/day, po treated for 3 days measured on day 34; format: functional, organism-based; in short: as §2
Mus musculus = assay: Toxicity in Plasmodium berghei KBG-173 infected Swiss(CD-1) mouse at 64 mg/kg/day, po treated for 3 days; format: organism-based; parameters: route oral; conditions: in vivo, 72 h
In short: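 CD-1 mice infected with 5 × 10^4 P. berghei KBG-173 parasitized erythrocytes. Drug in 0.5% hydroxyethylcellulose/0.1% Tween 80, given orally on days 3-5 post-infection, 7 mice per dose. Blood films on day +6 and weekly to day +60. Mortality tabulated for 60 days; blood-film-negative survivors counted as cured.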

Pneumocystis carinii [6] = assay: Antimicrobial activity against Pneumocystis carinii infected BALB/c mouse at 1.3 mg/kg/day, po after 21 days administered 4 weeks postinfection by Giemsa staining method; format: functional, organism-based
In short: (§3)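 Female BALB/c mice, 6-8 weeks, immunosuppressed with dexamethasone […] in drinking water, then inoculated transtracheally with 10^6 P. carinii. From 4 weeks post-inoculation, drug given in drinking water for 3 weeks, 10 mice/group, intake monitored. Lung impression smears stained with Giemsa or methenamine silver, read blinded. Graded 0-5 on a log scale; group mean ± SE.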

Pneumocystis carinii [7] = assay: Antimicrobial activity against Pneumocystis carinii infected BALB/c mouse at 0.25 mg/kg/day, po after 21 days administered 4 weeks postinfection by Giemsa staining method; format: functional, organism-based; in short: as §3
Pneumocystis carinii [8] = assay: Antimicrobial activity against Pneumocystis carinii infected BALB/c mouse at 1.3 mg/kg/day, po after 21 days administered 4 weeks postinfection by Giemsa staining; format: functional, organism-based; in short: as §3
Pneumocystis carinii [9] = assay: Antimicrobial activity against Pneumocystis carinii infected BALB/c mouse at 0.25 mg/kg/day, po after 21 days administered 4 weeks postinfection by methenamine silver nitrate staining method; format: functional, organism-based; in short: as §3
Pneumocystis carinii [10] = assay: Antimicrobial activity against Pneumocystis carinii infected BALB/c mouse at 0.1 mg/kg/day, po after 21 days administered 4 weeks postinfection by methenamine silver nitrate staining method; format: functional, organism-based
Canis familiaris [11] = assay: Toxicity in Beagle dog assessed as survival at 6.4 mg/kg/day, po after 4 days; format: organism-based, Canis lupus familiaris; parameters: route oral; conditions: in vivo, 96 h
In short: (§4)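 Beagle dogs, 8-9 months old, given drug as bulk powder in gelatin capsules orally on days 1-4, at 0.0116 mmol/kg/day as base. Daily clinical observation. Methemoglobin measured by co-oximetry from jugular or cephalic blood, predose on days 1, 2 and 4, then through day 29.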

Canis familiaris [12] = assay: Toxicity in Beagle dog assessed as survival at 6.7 mg/kg/day, po after 4 days; format: organism-based, Canis lupus familiaris; parameters: route oral; conditions: in vivo, 96 h; in short: as §4
Canis familiaris [13] = assay: Toxicity in Beagle dog assessed as survival at 5.3 mg/kg/day, po after 4 days; format: organism-based, Canis lupus familiaris; parameters: route oral; conditions: in vivo, 96 h; in short: as §4
Canis familiaris [14] = assay: Toxicity in Beagle dog assessed as increase in methemoglobin level at 6.4 mg/kg/day, po between 7 to 11 days; format: organism-based, Canis lupus familiaris; parameters: route oral; conditions: in vivo; in short: as §4
Leishmania donovani [15] = assay: Antileishmanial activity against Leishmania donovani HU3 infected in mouse assessed as inhibition of parasites in liver at 10 mg/kg/day, po treated for 5 days administered 7 days postinfection measured after 14 days post-infection; format: functional; in short: as §1
Leishmania donovani [16] = assay: Antileishmanial activity against Leishmania donovani HU3 infected in mouse assessed as inhibition of parasites in liver at 5 mg/kg/day, po treated for 5 days administered 7 days postinfection measured after 14 days post-infection; format: functional; in short: as §1
Leishmania donovani [17] = assay: Antileishmanial activity against Leishmania donovani HU3 infected in mouse assessed as inhibition of parasites in liver at 0.4 mg/kg/day, po treated for 5 days administered 7 days postinfection measured after 14 days post-infection; format: functional; in short: as §1
Plasmodium berghei [18] = assay: Antimalarial activity against Plasmodium berghei KBG-173 infected in Swiss(CD-1) mouse assessed as parasitemia at 1 mg/kg/day, po treated for 3 days measured on day 6
Plasmodium berghei [19] = assay: Antimalarial activity against Plasmodium berghei KBG-173 infected in Swiss(CD-1) mouse assessed as parasitemia at 0.25 mg/kg/day, po treated for 3 days measured on day 6
Plasmodium berghei [20] = assay: Antimalarial activity Plasmodium berghei KBG-173 infected in Swiss(CD-1) mouse assessed as mean survival time at 2 mg/kg, po pretreated 2 days before infection; format: functional
In short: (§5)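 CD-1 mice, 5 weeks old, male or female, groups of five, infected with 5 × 10^4 P. berghei KBG-173 parasitized erythrocytes. One 2 mg/kg oral dose given on a single day, from day −3 to +2 relative to inoculation. Controls untreated. Read-out is increase in mean survival time over controls and number alive at day +30.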

Plasmodium berghei [21] = assay: Antimalarial activity Plasmodium berghei KBG-173 infected in Swiss(CD-1) mouse assessed as mean survival time at 2 mg/kg, po pretreated 3 days before infection; format: functional; in short: as §5
Plasmodium berghei [22] = assay: Antimalarial activity Plasmodium berghei KBG-173 infected in Swiss(CD-1) mouse assessed as survival at 2 mg/kg, po treated 2 day postinfection measured on day 30; format: functional, organism-based; parameters: dose 2 mg/kg; in short: as §5
Plasmodium berghei [23] = assay: Antimalarial activity Plasmodium berghei KBG-173 infected in Swiss(CD-1) mouse assessed as survival at 2 mg/kg, po treated 1 day postinfection measured on day 30; format: functional, organism-based; parameters: dose 2 mg/kg; in short: as §5
Plasmodium berghei [24] = assay: Antimalarial activity Plasmodium berghei KBG-173 infected in Swiss(CD-1) mouse assessed as survival at 2 mg/kg, po treated at day of infection measured on day 30; format: functional, organism-based; parameters: dose 2 mg/kg; in short: as §5
Plasmodium berghei [25] = assay: Antimalarial activity against Plasmodium berghei KBG-173 infected in Swiss(CD-1) mouse assessed as reduction in parasitemia at 4 mg/kg/day, po treated for 3 days measured on day 6; format: functional; parameters: scale not given: the % may be the effect or the level left; in short: as §2
Plasmodium berghei [26] = assay: Antimalarial activity against Plasmodium berghei KBG-173 infected in Swiss(CD-1) mouse assessed as survival at 4 mg/kg/day, po treated for 3 days measured on day 34; format: functional, organism-based; in short: as §2
Pneumocystis carinii [27] = assay: Antimicrobial activity against Pneumocystis carinii infected BALB/c mouse at 5 mg/kg/day, po after 21 days administered 4 weeks postinfection by Giemsa staining method; format: functional, organism-based; in short: as §3
Pneumocystis carinii [28] = assay: Antimicrobial activity against Pneumocystis carinii infected BALB/c mouse at 1 mg/kg/day, po after 21 days administered 4 weeks postinfection by Giemsa staining method; format: functional, organism-based; in short: as §3
Pneumocystis carinii [29] = assay: Antimicrobial activity against Pneumocystis carinii infected BALB/c mouse at 0.5 mg/kg/day, po after 21 days administered 4 weeks postinfection by Giemsa staining method; format: functional, organism-based; in short: as §3
Pneumocystis carinii [30] = assay: Antimicrobial activity against Pneumocystis carinii infected BALB/c mouse at 5 mg/kg/day, po after 21 days administered 4 weeks postinfection by methenamine silver nitrate staining method; format: functional, organism-based; in short: as §3
Pneumocystis carinii [31] = assay: Antimicrobial activity against Pneumocystis carinii infected BALB/c mouse at 1 mg/kg/day, po after 21 days administered 4 weeks postinfection by methenamine silver nitrate staining method; format: functional, organism-based; in short: as §3
Pneumocystis carinii [32] = assay: Antimicrobial activity against Pneumocystis carinii infected BALB/c mouse at 0.5 mg/kg/day, po after 21 days administered 4 weeks postinfection by methenamine silver nitrate staining method; format: functional, organism-based; in short: as §3
Pneumocystis carinii [33] = assay: Antimicrobial activity against Pneumocystis carinii infected BALB/c mouse at 0.1 mg/kg/day, po after 21 days administered 4 weeks postinfection by Giemsa staining method; format: functional, organism-based
Leishmania donovani [34] = assay: Antileishmanial activity against Leishmania donovani HU3 infected in mouse; format: functional; in short: as §1
Canis familiaris [35] = assay: Toxicity in Beagle dog assessed as increase in methemoglobin level at 0.64 mg/kg/day, po; format: organism-based, Canis lupus familiaris; parameters: route oral; conditions: in vivo
In short: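 Beagle dogs, one male and one female per enantiomer, given 0.64 mg/kg/day (0.5 mg/kg base) orally for 4 days. After a 5-week washout the same dogs received 1.91 mg/kg/day for 4 days. Methemoglobin sampled from days −6 to 36. Each dog's values are mean of duplicate determinations.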

Plasmodium berghei [36] = assay: Antimalarial activity Plasmodium berghei KBG-173 infected in Swiss(CD-1) mouse assessed as survival at 2 mg/kg, po pretreated 1 day before infection measured on day 30; format: functional, organism-based; parameters: dose 2 mg/kg; in short: as §5

SMILES: COc1cc(NC(C)CCCN)c2nccc(C)c2c1Oc1ccc(Cl)c(Cl)c1.O=C(O)CCC(=O)O (racemic)
- inhibition in vivo at 100 mg/kg/day (Leishmania donovani [1]): 99%
- MST (Plasmodium berghei [2]): 11.6 days
- MST (Plasmodium berghei [3]): 10.2 days
- Activity (Plasmodium berghei [4]): Active
- Activity (Plasmodium berghei [5]): Active
- Activity (Mus musculus): Toxic
- Activity (Pneumocystis carinii [6]): Active
- Activity (Pneumocystis carinii [7]): Active
- Activity (Pneumocystis carinii [8]): Active
- Activity (Pneumocystis carinii [9]): Active
- Activity (Pneumocystis carinii [10]): Active
- Activity (Canis familiaris [11]): Non-toxic
- Activity (Canis familiaris [12]): Non-toxic
- Activity (Canis familiaris [13]): Non-toxic
- Activity (Canis familiaris [14]): Toxic
- inhibition in vivo at 10 mg/kg/day (Leishmania donovani [15]): 99.8%
- inhibition in vivo at 5 mg/kg/day (Leishmania donovani [16]): 99.2%
- inhibition in vivo at 0.4 mg/kg/day (Leishmania donovani [17]): 34.1%
- Activity (Plasmodium berghei [18]): 0.1%
- Activity (Plasmodium berghei [19]): 4.8%

SMILES: COc1cc(N[C@H](C)CCCN)c2nccc(C)c2c1Oc1ccc(Cl)c(Cl)c1.O=C(O)CCC(=O)O
- inhibition in vivo at 100 mg/kg/day (Leishmania donovani [1]): 99.8%
- MST (Plasmodium berghei [20]): 8.4 days
- MST (Plasmodium berghei [21]): 4.6 days
- Activity (Plasmodium berghei [22]): inactive
- Activity (Plasmodium berghei [23]): inactive
- Activity (Plasmodium berghei [24]): inactive
- Activity (Plasmodium berghei [25]): 0%
- MST (Plasmodium berghei [2]): 11.6 days
- MST (Plasmodium berghei [3]): 20.5 days
- Activity (Plasmodium berghei [26]): inactive
- Activity (Pneumocystis carinii [27]): Active
- Activity (Pneumocystis carinii [28]): Active
- Activity (Pneumocystis carinii [29]): Active
- Activity (Pneumocystis carinii [7]): Active
- Activity (Pneumocystis carinii [30]): Active
- Activity (Pneumocystis carinii [31]): Active
- Activity (Pneumocystis carinii [32]): Active
- Activity (Pneumocystis carinii [9]): Active
- Activity (Pneumocystis carinii [33]): Active
- ED90 (Leishmania donovani [34]): 3.61 mg/kg
- ED50 (Leishmania donovani [34]; Leishmania donovani, HU3): 1.28 mg/kg
- Activity (Canis familiaris [35]): Toxic
- Activity (Plasmodium berghei [36]): inactive
- inhibition in vivo at 10 mg/kg/day (Leishmania donovani [15]): 99.3%
- inhibition in vivo at 5 mg/kg/day (Leishmania donovani [16]): 98%
- inhibition in vivo at 0.4 mg/kg/day (Leishmania donovani [17]): 61.5%
- Activity (Plasmodium berghei [18]): 0%
- Activity (Plasmodium berghei [19]): 0.2%

Source: ChEMBL document CHEMBL1649109, “Antiparasitic activities and toxicities of individual enantiomers of the 8-aminoquinoline 8-[(4-amino-1-methylbutyl)amino]-6-methoxy-4-methyl-5-[3,4-dichlorophenoxy]quinoline succinate” (Antimicrob Agents Chemother, 2008)
